ChEMBL document CHEMBL1129664, “Neuroactive polyamine wasp toxins: nuclear magnetic resonance spectroscopic analysis of the protolytic properties of philanthotoxin-343” (J Med Chem, 1996)

What was measured:
[1] = Macroscopic pKa value at 25 C, ionic strength 1 M; assay type: physicochemical
Method in brief: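 13C and 1H NMR titration in D2O, following chemical shifts against pD at 25 °C, ionic strength 1 M, with a 22 mM solution for the shift data. Carbons of the polyamine chain were assigned from shift data and total ionization shifts. Proton shifts were too small for quantitative analysis, so 1H titration curves were used only qualitatively.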

[2] = Macroscopic pKa value at 25 C, ionic strength 0.1 M; assay type: physicochemical
[3] = Macroscopic pKa value at 27 C, ionic strength 0.1 M; assay type: physicochemical

Structure (SMILES)	pKa ([1]; read-out: pK1)	pKa ([1]; read-out: pK2)	pKa ([1]; read-out: pK3)	pKa ([2]; read-out: pK1)	pKa ([2]; read-out: pK2)	pKa ([2]; read-out: pK3)	pKa ([1]; read-out: pK4)	pKa (physchem)	pKa ([3]; read-out: pK1)	pKa ([3]; read-out: pK2)	pKa ([3]; read-out: pK3)	pKa ([3]; read-out: pK4)
NCCCCNCCCN [SPERMIDINE]	8.93	10.3	10.9	8.15	9.74	10.2	–	–	–	–	–	–
CCCC(=O)NC(Cc1ccc(O)cc1)C(=O)NCCCNCCCCNCCCN (stereo unspecified)	8.5	9.5	10.4	–	–	–	11.4	–	–	–	–	–
NCCCNCCCCNCCCN [SPERMINE]	8.69	9.31	10.7	7.91	8.68	10.2	10.8	10.6	–	–	–	–
NCCCNCCCNCCCN [THERMINE]	–	–	–	–	–	–	–	–	7.36	8.81	10.1	10.8
NCCCCNCCCNCCCN	–	–	–	–	–	–	–	–	7.59	9.24	10.5	11.1
